Measured values published in ChEMBL document CHEMBL5038587, “Synthesis of Methoxy-, Methylenedioxy-, Hydroxy-, and Halo-Substituted Benzophenanthridinone Derivatives as DNA Topoisomerase IB (TOP1) and Tyrosyl-DNA Phosphodiesterase 1 (TDP1) Inhibitors and Their Biological Activity for Drug-Resistant Cancer” (J Med Chem, 2021).
The source made the active and inactive calls. The calls are words filed in the database; no cut-off is given here.

Assays:
[1] = molecular target: T1, DNA topoisomerase 1 (Homo sapiens) (UniProt P11387); experiment: Inhibition of recombinant TOP1 (unknown origin) at 1 uM using 3'-[32P]-labeled 117 bp DNA oligonucleotides as substrate incubated for 20 mins by PAGE analysis relative to CPT
T1 sequence (whole entry): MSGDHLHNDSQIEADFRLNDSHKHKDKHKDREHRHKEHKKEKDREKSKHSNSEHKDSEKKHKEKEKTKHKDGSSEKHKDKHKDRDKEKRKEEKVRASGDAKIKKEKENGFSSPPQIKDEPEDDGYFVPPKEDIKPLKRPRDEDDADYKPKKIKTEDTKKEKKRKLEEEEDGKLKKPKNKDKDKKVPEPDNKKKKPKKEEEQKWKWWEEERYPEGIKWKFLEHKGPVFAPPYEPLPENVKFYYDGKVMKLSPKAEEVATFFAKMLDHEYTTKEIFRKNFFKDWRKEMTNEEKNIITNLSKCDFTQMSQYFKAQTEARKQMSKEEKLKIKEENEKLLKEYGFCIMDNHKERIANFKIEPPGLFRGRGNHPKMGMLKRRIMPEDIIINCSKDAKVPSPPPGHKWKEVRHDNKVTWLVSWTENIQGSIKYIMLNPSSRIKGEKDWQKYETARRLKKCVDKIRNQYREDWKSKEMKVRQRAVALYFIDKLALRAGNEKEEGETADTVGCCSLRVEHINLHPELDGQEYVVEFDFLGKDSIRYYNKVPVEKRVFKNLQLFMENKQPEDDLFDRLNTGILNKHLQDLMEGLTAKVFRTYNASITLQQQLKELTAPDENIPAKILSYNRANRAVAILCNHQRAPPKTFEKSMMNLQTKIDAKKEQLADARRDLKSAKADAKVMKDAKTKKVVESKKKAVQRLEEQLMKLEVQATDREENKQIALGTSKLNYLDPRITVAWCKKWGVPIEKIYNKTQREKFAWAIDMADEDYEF
In short: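 3'-[32P]-labeled 117 bp oligonucleotide (~2 nM) with recombinant TOP1 and compound, 25 °C, 20 min. Buffer: 10 mM Tris-HCl pH 7.5, 50 mM KCl, 5 mM MgCl2, 0.1 mM EDTA, BSA. Stopped with 0.5% SDS and run on 20% denaturing PAGE with phosphorimaging.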

[2] = molecular target: Tyrosyl-DNA phosphodiesterase 1 (Homo sapiens, UniProt Q9NUW8); experiment: Inhibition of TDP1 (unknown origin) using 5'-FAM-AGGATCTAAAAGACTT-BHQ-3' as substrate at 100 uM measured after 30 mins by fluorescence assay relative to control
Sequence of Tyrosyl-DNA phosphodiesterase 1 (Q9NUW8 whole entry): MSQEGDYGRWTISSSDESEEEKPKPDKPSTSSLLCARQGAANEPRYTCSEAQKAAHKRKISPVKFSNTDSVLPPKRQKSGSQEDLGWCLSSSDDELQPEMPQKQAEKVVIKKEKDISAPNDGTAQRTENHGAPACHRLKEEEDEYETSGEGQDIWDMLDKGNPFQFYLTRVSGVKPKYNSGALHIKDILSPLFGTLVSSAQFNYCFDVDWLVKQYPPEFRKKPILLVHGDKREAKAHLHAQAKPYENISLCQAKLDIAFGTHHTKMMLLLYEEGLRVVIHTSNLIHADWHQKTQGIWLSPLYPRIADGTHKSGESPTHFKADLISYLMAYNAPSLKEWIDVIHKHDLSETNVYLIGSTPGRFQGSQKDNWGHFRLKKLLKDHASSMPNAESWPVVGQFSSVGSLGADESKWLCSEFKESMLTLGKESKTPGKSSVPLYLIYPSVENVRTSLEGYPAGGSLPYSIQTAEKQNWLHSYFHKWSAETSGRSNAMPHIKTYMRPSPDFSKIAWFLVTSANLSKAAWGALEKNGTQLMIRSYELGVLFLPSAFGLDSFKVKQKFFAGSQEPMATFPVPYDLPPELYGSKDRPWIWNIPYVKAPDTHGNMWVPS

[3] = system: DU-145; experiment: Cytotoxicity against human DU145 cells assessed as cell growth inhibition after 72 hrs by MTT assay; assay type: functional
In short: (§1)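 Compounds predissolved in DMSO, tested in a five-dose series from 0.01 to 100 µM for 72 h, then read by MTT. Percent viability inhibition is taken against control, and GI50 is fitted by nonlinear regression.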

[4] = system: A549; experiment: Cytotoxicity against human A549 cells assessed as cell growth inhibition after 72 hrs by MTT assay; assay type: functional
In short: (§2)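 Cells kept in RPMI 1640 or DMEM with 10% FBS at 37 °C, 5% CO2. Compounds predissolved in DMSO, tested in a five-dose series from 0.01 to 100 µM for 72 h, then read by MTT. Percent viability inhibition is taken against control, and GI50 is fitted by nonlinear regression.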

[5] = system: MCF7; experiment: Cytotoxicity against human MCF-7/TDP1 cells assessed as cell growth inhibition after 72 hrs by MTT assay; assay type: functional
In short: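 MCF-7/TDP1 is a TDP1-overexpressing line made by transfecting parental MCF-7, grown in RPMI 1640 or DMEM with 10% FBS at 37 °C, 5% CO2. DMSO-dissolved compounds tested at five doses from 0.01 to 100 µM, read by MTT. GI50 (mean ± SD, at least three repeats) fitted by nonlinear regression against control.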

[6] = system: HCT-116; experiment: Cytotoxicity against human HCT-116 cells assessed as cell growth inhibition after 72 hrs by MTT assay; assay type: functional; in short: as §2
[7] = Resistance index,ratio of GI50 for growth inhibition of human MCF-7/TDP1 cells to GI50 for growth inhibition of human MCF-7 cells; assay type: functional
In short: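 Resistance index is the MTT GI50 in TDP1-overexpressing MCF-7/TDP1 (transfected MCF-7) divided by the GI50 in parental MCF-7. GI50 values are mean ± SD of at least three experiments.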

[8] = system: MCF7; experiment: Cytotoxicity against human MCF-7 cells assessed as cell growth inhibition after 72 hrs by MTT assay; assay type: functional; in short: as §1

inhibition [1] | inhibition [2] | SMILES | also measured
20% |  | CN(C)CCn1c(=O)c2c3c(ccc2c2ccc4cc5c(cc4c21)OCO5)OCO3 | 
inactive |  | COc1cccc2c1c(=O)n(CCN(C)C)c1c3ccccc3ccc21 | 
20% |  | COc1ccc2c(c1)c(=O)n(CCN(C)C)c1c3ccccc3ccc21 | 
50% | 0% | CN(C)CCn1c(=O)c2ccc(F)cc2c2ccc3cc4c(cc3c21)OCO4 | 
50% | 0% | COc1cc2c(=O)n(CCN(C)C)c3c4cc(O)c(O)cc4ccc3c2cc1OC | 
20% |  | COc1cc2c(ccc3c4cc(OC)c(OC)cc4c(=O)n(CCN(C)C)c23)cc1O | 
inactive | 0% | COc1ccc2c(c1OC)c(=O)n(CCN(C)C)c1c3cc4c(cc3ccc21)OCO4 | 
20% |  | COc1ccc2c(c1O)c(=O)n(CCN(C)C)c1c3cc4c(cc3ccc21)OCO4 | 
< 20% |  | COc1cc2c3ccccc3c(=O)n(CCN(C)C)c2c2ccccc12 | 
20% | 0% | COc1cccc2c1ccc1c3ccccc3c(=O)n(CCN(C)C)c21 | 
inactive | 0% | COc1ccc2c(c1OC)c(=O)n(CCN(C)C)c1c3ccccc3ccc21 | 
20% |  | COc1ccc2c(=O)n(CCN(C)C)c3c4ccccc4ccc3c2c1 | 
20% | 0% | CN(C)CCn1c(=O)c2ccccc2c2ccc3cc(Br)ccc3c21 | 
25% |  | CN(C)CCn1c(=O)c2cc3c(cc2c2ccc4ccccc4c21)OCO3 | 
inactive | 0% | COc1cccc2ccc3c4ccccc4c(=O)n(CCN(C)C)c3c12 | 
20% | 0% | COc1cccc2c1c(=O)n(CCN(C)C)c1c3cc4c(cc3ccc21)OCO4 | 
< 20% | 0% | COc1cc2ccc3c4cc(OC)c(OC)cc4c(=O)n(CCN(C)C)c3c2cc1O | 
20% | 0% | CN(C)CCn1c(=O)c2cc(O)c(O)cc2c2ccc3cc4c(cc3c21)OCO4 | GI50 [3]: > 100000 nM
inactive | 0% | COc1cc2c(cc1OC(C)C)c(=O)n(CCN(C)C)c1c3cc4c(cc3ccc21)OCO4 | 
inactive | 0% | COc1ccc2c(=O)n(CCN(C)C)c3c4cc5c(cc4ccc3c2c1OC)OCO5 | 
20% |  | COc1cc2c(cc1O)c(=O)n(CCN(C)C)c1c3cc4c(cc3ccc21)OCO4 | 
75% | 0% | CN(C)CCn1c(=O)c2ccc(Cl)cc2c2ccc3cc4c(cc3c21)OCO4 | 
20% | 0% | CN(C)CCn1c(=O)c2ccccc2c2ccc3cc4c(cc3c21)OCO4 | 
 |  | COc1cc2c(=O)n(CCN(C)C)c3c4cc5c(cc4ccc3c2cc1OC)OCO5 | GI50 [4]: 320 nM; GI50 [3]: 78 nM; GI50 [5]: 7420 nM; GI50 [6]: 140 nM; RatioGI50 [7]: 19.9; GI50 [8]: 200 nM
20% | 0% | COc1cc2c(=O)n(CCN(C)C)c3c4cc5c(cc4ccc3c2cc1OC(C)C)OCO5 | GI50 [6]: 900 nM
inactive | 0% | COc1cc2ccc3c4ccc(OC)c(OC)c4c(=O)n(CCN(C)C)c3c2cc1OC | GI50 [6]: > 100000 nM

inhibition [1] | inhibition [2] | SMILES | also measured
50% | 0% | CN(C)CCn1c(=O)c2ccc(C(F)(F)F)cc2c2ccc3cc4c(cc3c21)OCO4 | GI50 [3]: 1000 nM
75% | 0% | CN(C)CCn1c(=O)c2cc(F)ccc2c2ccc3cc4c(cc3c21)OCO4 | GI50 [4]: 7870 nM
75% | 0% | COc1ccc2c(=O)n(CCN(C)C)c3c4cc5c(cc4ccc3c2c1)OCO5 | GI50 [8]: 200 nM
 |  | CC[C@@]1(O)C(=O)OCc2c1cc1n(c2=O)Cc2cc3ccccc3nc2-1 [CAMPTOTHECIN] | GI50 [4]: 310 nM; GI50 [5]: 3210 nM; GI50 [6]: 50 nM; GI50 [8]: 350 nM
20% |  | COc1cc2ccc3c4ccccc4c(=O)n(CCN(C)C)c3c2cc1OC | 
Active | 0% | COc1ccc2c(c1)c(=O)n(CCN(C)C)c1c3cc4c(cc3ccc21)OCO4 | 
inactive | 0% | COc1cc2ccccc2c2c1c1ccccc1c(=O)n2CCN(C)C | 
20% | 0% | COc1ccc2c(ccc3c4ccccc4c(=O)n(CCN(C)C)c23)c1 | 
inactive | 0% | COc1ccc2c(=O)n(CCN(C)C)c3c4ccccc4ccc3c2c1OC | 
inactive | 0% | COc1ccc2c(=O)n(CCN(C)C)c3c4cc5c(cc4ccc3c2c1O)OCO5 | GI50 [8]: > 100000 nM
< 20% |  | COc1cc2ccc3c4cc(OC)c(OC)cc4c(=O)n(CCN(C)C)c3c2cc1OC | 
inactive | 0% | COc1cc2ccc3c4c(OC)c(OC)ccc4c(=O)n(CCN(C)C)c3c2cc1OC | GI50 [3]: > 100000 nM; GI50 [6]: > 100000 nM; GI50 [8]: > 100000 nM
20% | 0% | CN(C)CCn1c(=O)c2ccccc2c2ccc3ccccc3c21 | 
< 20% |  | COc1cc2ccc3c4cc5c(cc4c(=O)n(CCN(C)C)c3c2cc1OC)OCO5 | 
20% | 0% | CN(C)CCn1c(=O)c2cc(O)ccc2c2ccc3ccccc3c21 | 
20% | 0% | COc1ccc2ccc3c4ccccc4c(=O)n(CCN(C)C)c3c2c1 | 
20% |  | CN(C)CCn1c(=O)c2c3c(ccc2c2ccc4ccccc4c21)OCO3 | 
20% | 0% | COc1cc2c(=O)n(CCN(C)C)c3c4cc5c(cc4ccc3c2cc1O)OCO5 | GI50 [4]: > 100000 nM; GI50 [8]: > 100000 nM
75% | 0% | CN(C)CCn1c(=O)c2cc([N+](=O)[O-])ccc2c2ccc3cc4c(cc3c21)OCO4 | 
inactive | 0% | COc1cccc2c(=O)n(CCN(C)C)c3c4ccccc4ccc3c12 | 
20% |  | CN(C)CCn1c(=O)c2cc3c(cc2c2ccc4cc5c(cc4c21)OCO5)OCO3 | 
75% | 0% | CN(C)CCn1c(=O)c2cc(F)c(F)cc2c2ccc3cc4c(cc3c21)OCO4 | 
20% | 0% | COc1cc2ccc3c4ccc5c(c4c(=O)n(CCN(C)C)c3c2cc1OC)OCO5 | 
inactive | 0% | CN(C)CCn1c(=O)c2cc(Br)ccc2c2ccc3cc4c(cc3c21)OCO4 | 
50% | 0% | CN(C)CCn1c(=O)c2cc(F)c(F)cc2c2ccc3ccccc3c21 | 
25% |  | COc1cc2c(=O)n(CCN(C)C)c3c4ccccc4ccc3c2cc1OC | 
